Results on two substances are retold here after publication PMC8361970 (Pediatric Diabetes, 2021).

What all share (assay type): in vivo, human
In data set [1] the test system is children and adolescents (6–17 years) with type 1 diabetes, insulin-induced hypoglycemia. The following applies: for Mean PG increase from baseline after 30 min: 30 min after single SC dose, full analysis set; for IV glucose rescue required (participants): within 45 min of single SC dose. The method, boiled down:
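After an overnight fast, IV insulin glulisine was infused until PG fell below 80 mg/dL. Five min later, if PG was 54–80 mg/dL, a single SC injection was given. Central-lab PG was taken pre-dose and at 4–45 min (60 min if ≥21 kg). Change from baseline was analysed by ANCOVA (treatment, age group, injection site; baseline PG covariate), with PG at rescue carried forward.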

Data set [2] deals with children and adolescents (6–17 years) with type 1 diabetes. Nature of the data set: Phase 3 trial: adverse events. The following applies: for Duration of nausea AEs / Duration of vomiting AEs: majority of events; for Onset of nausea AEs after dosing: most AEs of nausea.
For data set [3] the test system is unchanged. Nature of the data set: Phase 3 trial: anti-drug antibodies. The note with it: the one positive participant.

Consider glucagon [reference compound], for which, in data set [1], the “Mean PG increase from baseline after 30 min” value came to 84.4 mg/mL and the “IV glucose rescue required (participants)” value is recorded as “none”. Besides, in data set [2], the “Duration of nausea AEs” value is on record as “less than 2 h”, the “Duration of vomiting AEs” value is given as “less than 5 min” and the “Onset of nausea AEs after dosing” value lay within 1.5 to 3 h.
On to dasiglucagon, for which, in data set [1], the Mean PG increase from baseline after 30 min stood at 0.982 mg/mL and the “IV glucose rescue required (participants)” value is recorded as “none”. Besides, in data set [2], the “Duration of nausea AEs” value is recorded as “less than 2 h”, the “Duration of vomiting AEs” value was “less than 5 min” and the “Onset of nausea AEs after dosing” value was 1.5 to 3 h. Further, in data set [3], the Anti-drug antibody titer result is listed as “low titer”, the “Cross-reaction of anti-drug antibodies with glucagon” value is “did not cross‐react with glucagon” and the “Neutralizing activity of anti-drug antibodies” value is reported as “No neutralizing activity was detected”.
